Laboratory results from ChEMBL document CHEMBL4251593, “Nontoxic combretafuranone analogues with high in vitro antibacterial activity” (Eur J Med Chem, 2018).
≈ marks a conversion by molar mass, not a printed value.

What was measured:
[1] = tested on: TERT-RPE1; assay: Cytotoxicity against human RPE1 cells assessed as reduction in cell viability after 48 hrs by ATPlite-based luminescent assay; settings: RPE-1, 48 h
In short: (§1)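 Cells were grown […] with 10% FBS, glutamax, NEAA and pen/strep at 37 °C, 5% CO2. Media were DMEM for RPE-1, HepG2 and BJ (BJ plus 10 ng/ml bFGF), F-12K for PC3, and IMDM for K562/HL-60. Cells were seeded at 500 per well and dosed from DMSO at 12 concentrations, 40 µM to 1 nM, in triplicate. After 48 h, intracellular ATP was read by luminescence. ED50 was obtained by variable-slope nonlinear regression.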

[2] = tested on: BJ; assay: Cytotoxicity against human BJ cells assessed as reduction in cell viability after 48 hrs by ATPlite-based luminescent assay; in short: as §1
[3] = tested on: K562; assay: Cytotoxicity against human K562 cells assessed as reduction in cell viability after 48 hrs by ATPlite-based luminescent assay; settings: K562, 48 h; in short: as §1
[4] = tested on: HL-60; assay: Cytotoxicity against human HL60 cells assessed as reduction in cell viability after 48 hrs by ATPlite-based luminescent assay; settings: HL-60, 48 h; in short: as §1
[5] = tested on: PC-3; assay: Cytotoxicity against human PC3 cells assessed as reduction in cell viability after 48 hrs by ATPlite-based luminescent assay; settings: PC-3, 48 h; in short: as §1
[6] = tested on: MCF7; assay: Cytotoxicity against human MCF7 cells assessed as reduction in cell viability after 48 hrs by ATPlite-based luminescent assay; settings: MCF7, 48 h
[7] = tested on: HepG2; assay: Cytotoxicity against human HepG2 cells assessed as reduction in cell viability after 48 hrs by ATPlite-based luminescent assay; settings: HepG2, 48 h; in short: as §1
[8] = tested on: TERT-RPE1; assay: Induction of apoptosis in human RPE1 cells assessed as caspase 3/7 activity after 24 hrs by caspase-glo luminescent assay; type: cell-based; settings: RPE-1, 24 h
In short: (§2)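 Cells were seeded at 500 per well in their growth media and exposed to 12 concentrations from 40 µM to 1 nM, delivered from DMSO, in triplicate. After 24 h, caspase-3/7 activity was read by Caspase-Glo luminescence. Data were normalized and ED50 was fitted by variable-slope nonlinear regression.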

[9] = tested on: K562; assay: Induction of apoptosis in human K562 cells assessed as caspase 3/7 activity after 24 hrs by caspase-glo luminescent assay; type: cell-based; settings: K562, 24 h; in short: as §2
[10] = tested on: HL-60; assay: Induction of apoptosis in human HL60 cells assessed as caspase 3/7 activity after 24 hrs by caspase-glo luminescent assay; type: cell-based; settings: HL-60, 24 h; in short: as §2
[11] = tested on: PC-3; assay: Induction of apoptosis in human PC3 cells assessed as caspase 3/7 activity after 24 hrs by caspase-glo luminescent assay; type: cell-based; settings: PC-3, 24 h; in short: as §2
[12] = tested on: HepG2; assay: Induction of apoptosis in human HepG2 cells assessed as caspase 3/7 activity after 24 hrs by caspase-glo luminescent assay; type: cell-based; settings: HepG2, 24 h; in short: as §2
[13] = tested on: Staphylococcus aureus; assay: Antibacterial activity against Staphylococcus aureus ATCC 6538 after 24 hrs by microdilution assay; type: functional; settings: ATCC 6538, 24 h
[14] = tested on: Staphylococcus aureus; assay: Antibacterial activity against methicillin-resistant Staphylococcus aureus HK5996/08 clinical isolate after 24 hrs by microdilution assay; type: functional; settings: HK5996/08, 24 h
[15] = tested on: Staphylococcus epidermidis; assay: Antibacterial activity against Staphylococcus epidermidis HK6966/08 clinical isolate after 24 hrs by microdilution assay; type: functional; settings: HK6966/08, 24 h
[16] = tested on: Enterococcus sp.; assay: Antibacterial activity against Enterococcus sp. HK14365/08 clinical isolate after 24 hrs by microdilution assay; type: functional; settings: HK14365/08, 24 h
[17] = tested on: Escherichia coli; assay: Antibacterial activity against Escherichia coli ATCC 8739 after 24 hrs by microdilution assay; type: functional; settings: ATCC 8739, 24 h
In short: (§3)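 Broth microdilution in Mueller-Hinton medium buffered to pH 7.4 (±0.2), with DMSO as diluent at no more than 2% final. Compounds were tested as 2-fold serial dilutions from 2000 to 0.488 µmol/l. The inoculum was 0.5 McFarland (1.5×10^8 cfu/ml). Plates were held at 37 °C and read visually at 24 and 48 h. MIC was taken as 95% growth inhibition versus control, determined twice in duplicate.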

[18] = tested on: Klebsiella pneumoniae; assay: Antibacterial activity against Klebsiella pneumoniae HK11750/08 clinical isolate after 24 hrs by microdilution assay; type: functional; settings: HK11750/08, 24 h
[19] = tested on: Klebsiella pneumoniae; assay: Antibacterial activity against Klebsiella pneumoniae HK14368/08 clinical isolate after 24 hrs by microdilution assay; type: functional; settings: HK14368/08, 24 h
[20] = tested on: Pseudomonas aeruginosa; assay: Antibacterial activity against Pseudomonas aeruginosa ATCC 9027 after 24 hrs by microdilution assay; type: functional; settings: ATCC 9027, 24 h; in short: as §3
[21] = tested on: Staphylococcus aureus; assay: Antibacterial activity against Staphylococcus aureus ATCC 6538 after 48 hrs by microdilution assay; type: functional; settings: ATCC 6538, 48 h
[22] = tested on: Staphylococcus aureus; assay: Antibacterial activity against methicillin-resistant Staphylococcus aureus HK5996/08 clinical isolate after 48 hrs by microdilution assay; type: functional; settings: HK5996/08, 48 h
[23] = tested on: Staphylococcus epidermidis; assay: Antibacterial activity against Staphylococcus epidermidis HK6966/08 clinical isolate after 48 hrs by microdilution assay; type: functional; settings: HK6966/08, 48 h
[24] = tested on: Enterococcus sp.; assay: Antibacterial activity against Enterococcus sp. HK14365/08 clinical isolate after 48 hrs by microdilution assay; type: functional; settings: HK14365/08, 48 h
[25] = tested on: Escherichia coli; assay: Antibacterial activity against Escherichia coli ATCC 8739 after 48 hrs by microdilution assay; type: functional; settings: ATCC 8739, 48 h; in short: as §3
[26] = tested on: Klebsiella pneumoniae; assay: Antibacterial activity against Klebsiella pneumoniae HK11750/08 clinical isolate after 48 hrs by microdilution assay; type: functional; settings: HK11750/08, 48 h
[27] = tested on: Klebsiella pneumoniae; assay: Antibacterial activity against Klebsiella pneumoniae HK14368/08 clinical isolate after 48 hrs by microdilution assay; type: functional; settings: HK14368/08, 48 h
[28] = tested on: Pseudomonas aeruginosa; assay: Antibacterial activity against Pseudomonas aeruginosa ATCC 9027 after 48 hrs by microdilution assay; type: functional; settings: ATCC 9027, 48 h; in short: as §3

Row | Compound | IC50 [1] | IC50 [2] | IC50 [3] | IC50 [4] | IC50 [5] | IC50 [6] | IC50 [7] | IC50 [8] | IC50 [9] | IC50 [10] | IC50 [11] | IC50 [12] | MIC95 [13] | MIC95 [14] | MIC95 [15] | MIC95 [16] | MIC95 [17] | MIC95 [18] | MIC95 [19] | MIC95 [20] | further results
1 | COc1ccc(C2=C(c3ccc(Br)cc3)C(=O)OC2)cc1 | 3.35 µM | > 40 µM | 0.53 µM | 0.83 µM | > 40 µM | 14.3 µM | > 40 µM | 56.4 µM | > 40 µM | 2.18 µM | > 40 µM | > 40 µM | > 1000 µM | > 1000 µM | 1000 µM (≈ 345 µg/mL) | > 1000 µM | > 1000 µM | > 1000 µM | > 1000 µM | > 1000 µM | MIC95 [21]: > 1000 µM; MIC95 [22]: > 1000 µM; MIC95 [23]: > 1000 µM; MIC95 [24]: > 1000 µM; MIC95 [25]: > 1000 µM; MIC95 [26]: > 1000 µM; MIC95 [27]: > 1000 µM; MIC95 [28]: > 1000 µM
2 | O=C1OCC(c2ccc(O)c(O)c2)=C1c1ccc(O)cc1 | > 40 µM | > 40 µM | 16.2 µM | > 40 µM | > 40 µM | > 40 µM | > 40 µM | > 40 µM | > 40 µM | > 40 µM | > 40 µM | > 40 µM | 250 µM (≈ 71.1 µg/mL) | 250 µM (≈ 71.1 µg/mL) | 250 µM (≈ 71.1 µg/mL) | 500 µM (≈ 142 µg/mL) | > 500 µM | > 500 µM | > 500 µM | > 500 µM | MIC95 [21]: 500 µM (≈ 142 µg/mL); MIC95 [22]: 500 µM (≈ 142 µg/mL); MIC95 [23]: 500 µM (≈ 142 µg/mL); MIC95 [24]: 500 µM (≈ 142 µg/mL); MIC95 [25]: > 500 µM; MIC95 [26]: > 500 µM; MIC95 [27]: > 500 µM; MIC95 [28]: > 500 µM
3 | O=C1OCC(c2ccc3c(c2)OCO3)=C1c1ccc2c(c1)OCO2 | 35.5 µM | > 40 µM | 16 µM | 17.4 µM | > 40 µM | > 40 µM | > 40 µM | > 40 µM | > 40 µM | > 40 µM | > 40 µM | > 40 µM | > 125 µM | > 125 µM | > 125 µM | > 125 µM | > 125 µM | > 125 µM | > 125 µM | > 125 µM | MIC95 [21]: > 125 µM; MIC95 [22]: > 125 µM; MIC95 [23]: > 125 µM; MIC95 [24]: > 125 µM; MIC95 [25]: > 125 µM; MIC95 [26]: > 125 µM; MIC95 [27]: > 125 µM; MIC95 [28]: > 125 µM
4 | COc1ccc(C2=C(c3ccc(OC)c(OC)c3)C(CO)(CO)OC2=O)cc1 | > 40 µM | > 40 µM | > 40 µM | > 40 µM | > 40 µM | > 40 µM | > 40 µM | > 40 µM | > 40 µM | > 40 µM | > 40 µM | > 40 µM | > 500 µM | 500 µM (≈ 193 µg/mL) | 250 µM (≈ 96.6 µg/mL) | > 500 µM | > 500 µM | > 500 µM | > 500 µM | > 500 µM | MIC95 [21]: > 500 µM; MIC95 [22]: 500 µM (≈ 193 µg/mL); MIC95 [23]: 250 µM (≈ 96.6 µg/mL); MIC95 [24]: > 500 µM; MIC95 [25]: > 500 µM; MIC95 [26]: > 500 µM; MIC95 [27]: > 500 µM; MIC95 [28]: > 500 µM
